Measured values published in ChEMBL document CHEMBL1146290, “Core exploration in optimization of chemokine receptor CCR4 antagonists” (Bioorg Med Chem Lett, 2007).
Active and inactive are the calls of the source. The calls are words filed in the database; no cut-off is given here.

How the values were obtained:
[1] = target: T1, C-C chemokine receptor type 4 (Homo sapiens, UniProt P51679); assay: Displacement of [125I]MDC from human CCR4 expressed in HEK293 cells; format: cell-based
T1 sequence (P51679 whole entry): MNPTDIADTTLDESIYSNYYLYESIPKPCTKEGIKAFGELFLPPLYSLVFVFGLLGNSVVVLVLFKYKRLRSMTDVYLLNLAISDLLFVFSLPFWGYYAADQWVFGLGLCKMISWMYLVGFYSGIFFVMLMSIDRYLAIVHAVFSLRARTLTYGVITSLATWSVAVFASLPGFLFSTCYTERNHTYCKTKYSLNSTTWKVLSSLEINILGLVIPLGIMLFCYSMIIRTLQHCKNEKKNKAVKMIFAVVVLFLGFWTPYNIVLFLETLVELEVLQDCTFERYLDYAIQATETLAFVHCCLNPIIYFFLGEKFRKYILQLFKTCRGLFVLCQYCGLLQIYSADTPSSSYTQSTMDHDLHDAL

[2] = target: T2, C-C chemokine receptor type 4 (Mus musculus) (UniProt P51680); assay: Inhibition of ovalbumin-induced eosinophil infiltration in BALB/c mouse allergic inflammation model at 5 mg/kg, po; format: functional, organism-based; design: dose 5 mg/kg
T2 sequence (whole entry): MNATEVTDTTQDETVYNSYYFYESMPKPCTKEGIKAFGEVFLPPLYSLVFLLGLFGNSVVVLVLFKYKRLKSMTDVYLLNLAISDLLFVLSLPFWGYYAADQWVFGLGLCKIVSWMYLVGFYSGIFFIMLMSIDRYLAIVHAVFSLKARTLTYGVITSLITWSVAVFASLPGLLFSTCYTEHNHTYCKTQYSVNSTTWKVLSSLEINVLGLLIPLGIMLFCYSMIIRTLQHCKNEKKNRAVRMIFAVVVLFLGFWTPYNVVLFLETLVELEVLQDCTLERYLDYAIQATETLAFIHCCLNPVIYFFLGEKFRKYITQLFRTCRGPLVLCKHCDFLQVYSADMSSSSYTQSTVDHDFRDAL
Procedure, shortened: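 Mice previously immunized with ovalbumin; dexamethasone given orally at 5 mg/kg as reference control. Total leukocytes, total eosinophils and percent eosinophils counted in bronchoalveolar lavage fluid. Seven to eight mice per group; means ± SEM; significance versus vehicle group by ANOVA with Dunnett's test (p < 0.05).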

[3] = Toxicity in human immortalized hepatocytes; format: cell-based, Hepatocyte
[4] = target: CYP450 (isoform not stated) (Homo sapiens, UniProt P04798+P05177+P05181+P08684+P10632+P10635+P11509+P11712+P13584+P20813+P20815+P20853+P24462+P24903+P33260+P33261+P51589+P78329+P98187+Q02928+Q08477+Q16678+Q16696+Q5TCH4+Q6VVX0+Q7Z449+Q8TAV3+Q96SQ9+Q9HB55); assay: Inhibition of CYP450; format: ADME
[5] = Carcinogenicity in SOS chromotest; format: ADME
[6] = target: T1, C-C chemokine receptor type 4; assay: Antagonist activity at human CCR4 expressed in CEMS529 cells assessed as effect on calcium mobilization; format: functional, cell-based
[7] = Metabolic stability in human microsomes; format: ADME, Microsome
[8] = target: T2, C-C chemokine receptor type 4 (Mus musculus); assay: Inhibition of ovalbumin-induced eosinophil infiltration in sc dosed BALB/c mouse allergic inflammation model
[9] = target: T2, C-C chemokine receptor type 4 (Mus musculus); assay: Inhibition of ovalbumin-induced eosinophil infiltration in BALB/c mouse allergic inflammation model at 30 mg/kg, sc

| SMILES | IC50 [1] | also measured |
| --- | --- | --- |
| O=C([C@@H]1CCCN1)N1CCN(c2nc(NCc3ccc(Cl)cc3Cl)c3cccnc3n2)CC1 | 80 nM | – |
| CCN(CC)CCCC(C)Nc1nc(NCc2ccc(Cl)cc2Cl)nc2ncn(CC)c12 (configuration not stated) | 2600 nM | – |
| CCN(CC)CCCC(C)Nc1ncc2c(ncn2Cc2ccc(Cl)cc2Cl)n1 (configuration not stated) | 830 nM | – |
| CCN(CC)CCCC(C)Nc1nc(NC)nc(NCc2ccc(Cl)cc2Cl)n1 (configuration not stated) | 3600 nM | – |
| CCN(CC)CCCC(C)Nc1ccc2cnn(Cc3ccc(Cl)cc3Cl)c2n1 (configuration not stated) | 280 nM | – |
| C[C@@H]1C[C@H]2[C@@H]3CCC4=CC(=O)C=C[C@]4(C)[C@@]3(F)[C@@H](O)C[C@]2(C)[C@@]1(O)C(=O)CO | – | Activity [2]: Active |
| CCN(CC)C(C)CCCNc1nccc(NCc2ccc(Cl)cc2Cl)n1.N (configuration not stated) | 280 nM | IC50 [3]: > 40000 nM; IC50 [4]: > 1000 nM; Activity [5]: Non-toxic; IC50 [6]: 800 nM; Stability [7]: 0.1 nmol/mg/min |
| CCN(CC)CCCC(C)Nc1nc(NCc2ccc(Cl)cc2Cl)c2[nH]cnc2n1 (configuration not stated) | 4900 nM | – |
| O=C([C@@H]1CCCCN1)N1CCN(c2nc(NCc3ccc(Cl)cc3Cl)c3cccnc3n2)CC1 | – | ED50 [8]: 10 mg/kg; Activity [9]: Active; Stability [7]: 0.003 nmol/mg/min |
| CCN(CC)CCCC(C)Nc1nc(NCc2ccc(Cl)cc2Cl)c2c(ncn2CC)n1 (configuration not stated) | 1100 nM | – |
| CCN(CC)CCCC(C)Nc1nc(NCc2ccc(Cl)cc2Cl)c2ccccc2n1 (configuration not stated) | 500 nM | – |
| CCN(CC)CCCC(C)Nc1nc(NCc2ccc(Cl)cc2Cl)nc2nc[nH]c12 (configuration not stated) | 2100 nM | – |
| CCN(CC)CCCC(C)Nc1ncc2ncn(Cc3ccc(Cl)cc3Cl)c2n1 (configuration not stated) | 820 nM | – |
| CCN(CC)CCCC(C)Nc1nc(NCc2ccc(Cl)cc2Cl)nc2ccccc12 (configuration not stated) | 1910 nM | – |
| CCN(CC)CCCC(C)Nc1nc(NCc2ccc(Cl)cc2Cl)c2cccnc2n1 (configuration not stated) | 140 nM | – |
